# Data from ChEMBL document CHEMBL2150856, “Fluorinated N,N-dialkylaminostilbenes for Wnt pathway inhibition and colon cancer repression” (J Med Chem, 2011).
# Activity calls are given as the source filed them. The rule behind the calls is not given here.
# Tests used:
# LS174T [1] = experiment: Inhibition of Wnt/beta-catenin in human LS174T cells assessed as reduction in Axin-2 protein level at 10 uM by Western blotting; type: cell-based
# LS174T [2] = experiment: Inhibition of Wnt/beta-catenin in human LS174T cells assessed as effect on […] at 10 uM by Western blotting; type: cell-based
# LS174T [3] = experiment: Inhibition of Wnt/beta-catenin in human LS174T cells assessed as reduction in c-Myc protein level at 10 uM by Western blotting; type: cell-based
# SW480 [4] = experiment: Cytotoxicity against human SW480 cells at 10 uM for 4 days by vi-cell cell viability analysis; type: functional, cell-based
# Outline: (§1)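 CRC cells treated with DMSO or inhibitor for 2d and 4d; cell number and viability counted on a Vi-Cell analyzer. HCT116 and SW480 kept in DMEM with 10% FBS; LS174T in RPMI with 5% FBS; all with 1% penicillin/streptomycin.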
# HCT-116 [5] = experiment: Cytotoxicity against human HCT116 cells at 10 uM for 4 days by vi-cell cell viability analysis; type: functional, cell-based; outline: as §1
# HCT-116 [6] = experiment: Cytotoxicity against human HCT116 cells at 10 uM for 2 days by vi-cell cell viability analysis; type: functional, cell-based; outline: as §1
# SW480 [7] = experiment: Cytotoxicity against human SW480 cells at 10 uM for 2 days by vi-cell cell viability analysis; type: functional, cell-based; outline: as §1
# LS174T [8] = experiment: Cytotoxicity against human LS 174T cells at 10 uM for 4 days by vi-cell cell viability analysis; type: functional, cell-based; outline: as §1
# LS174T [9] = experiment: Cytotoxicity against human LS 174T cells at 10 uM for 2 days by vi-cell cell viability analysis; type: functional, cell-based; outline: as §1
# LS174T [10] = experiment: Inhibition of Wnt/beta-catenin in human LS174T cells assessed as reduction in c-Myc protein level at 30 uM by Western blotting; type: cell-based
# LS174T [11] = experiment: Inhibition of Wnt/beta-catenin in human LS174T cells assessed as reduction in Axin-2 protein level at 30 uM by Western blotting; type: cell-based
# LS174T [12] = experiment: Inhibition of Wnt/beta-catenin in human LS174T cells assessed as increase in p21WAF1/CIP1 protein level at 100 uM by Western blotting; type: cell-based
# LS174T [13] = experiment: Inhibition of Wnt/beta-catenin in human LS174T cells assessed as reduction in c-Myc mRNA level at 100 uM after 36 hrs by RT-PCR analysis; type: cell-based
# HEK-293T [14] = experiment: Inhibition of […] in human HEK293T cells transfected with TOP Flash assessed as decrease in luciferase expression at 100 uM after 12 hrs by dual luciferase reporter assay; type: cell-based
# Outline: (§2)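 HEK293T transiently transfected (calcium phosphate) with Super8xTOPFlash plus Renilla luciferase reporters; medium changed after 12h, then 6h later cells pretreated 12h with DMSO or inhibitor before stimulation with 25mM LiCl or Wnt3A-conditioned medium. After 12h, dual-luciferase read-out; triplicate wells, each experiment run at least twice.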
# LS174T [15] = experiment: Inhibition of Wnt/beta-catenin in human LS 174T cells assessed as reduction in TCF4 protein level at 100 uM by Western blotting; type: cell-based
# LS174T [16] = experiment: Inhibition of Wnt/beta-catenin in human LS174T cells assessed as reduction in Lgr5 mRNA level at 100 uM after 36 hrs by RT-PCR analysis; type: cell-based
# LS174T [17] = experiment: Inhibition of Wnt/beta-catenin in human LS 174T cells assessed as reduction in pygopus2 protein level at 100 uM by Western blotting; type: cell-based
# LS174T [18] = experiment: Inhibition of Wnt/beta-catenin in human LS174T cells assessed as reduction in survivin mRNA level at 100 uM after 36 hrs by RT-PCR analysis; type: cell-based
# LS174T [19] = experiment: Inhibition of Wnt/beta-catenin in human LS174T cells assessed as reduction in Ki67 mRNA level at 100 uM after 36 hrs by RT-PCR analysis; type: cell-based
# LS174T [20] = experiment: Inhibition of Wnt/beta-catenin in human LS174T cells assessed as reduction in c-Myc protein level at 100 uM by Western blotting; type: cell-based
# LS174T [21] = experiment: Inhibition of Wnt/beta-catenin in human LS174T cells assessed as reduction in Cyclin D1 protein level at 100 uM by Western blotting; type: cell-based
# HEK-293T [22] = experiment: Inhibition of LiCl-induced […] in human HEK293T cells transfected with TOP Flash assessed as decrease in luciferase expression at 100 uM after 12 hrs by dual luciferase reporter assay; type: cell-based; outline: as §2
# LS174T [23] = experiment: Inhibition of Wnt/beta-catenin in human LS174T cells assessed as reduction in cyclin B1 protein level at 100 uM by Western blotting; type: cell-based
# LS174T [24] = experiment: Inhibition of Wnt/beta-catenin in human LS174T cells assessed as effect on […] at 100 uM by Western blotting; type: cell-based
# LS174T [25] = experiment: Inhibition of Wnt/beta-catenin in human LS174T cells assessed as reduction in CD44 mRNA level at 100 uM after 36 hrs by RT-PCR analysis; type: cell-based
# LS174T [26] = experiment: Inhibition of Wnt/beta-catenin in human LS 174T cells assessed as reduction in TCF4 protein level at 10 uM by Western blotting; type: cell-based
# LS174T [27] = experiment: Cytotoxicity against human LS 174T cells at 0.1 uM for 2 days by vi-cell cell viability analysis; type: functional, cell-based; outline: as §1
# LS174T [28] = experiment: Antitumor activity against human LS 174T cells xenografted in C57BL/6J athymic nude mouse assessed as reduction in tumor growth at 20 mg/kg/day, ip; type: functional, organism-based
# Outline: (§3)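 LS174 cells (2 × 10^6) injected subcutaneously into both flanks of 6–8 week C57BL/6J athymic nude mice; mice randomized to two groups. Daily ip dosing at 20mg/kg/day in corn oil (50 μl/mouse); controls got corn oil alone. Body weight and tumor size (digital caliper) recorded twice weekly for one month; volume V=1/2LW^2 (mm3).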
# Mus musculus = experiment: Toxicity in human LS 174T cells xenografted C57BL/6J athymic nude mouse assessed as change in body weight at 20 mg/kg/day, ip within 1 month; type: organism-based, LS174T; design: route intraperitoneal; conditions: in vivo; outline: as §3
# LS174T [29] = experiment: Inhibition of Wnt/beta-catenin in human LS 174T cells assessed as reduction in pygopus2 mRNA level at 10 uM by RT-PCR analysis; type: cell-based
# LS174T [30] = experiment: Inhibition of Wnt/beta-catenin in human LS174T cells assessed as reduction in c-Myc protein level at 2.5 uM by Western blotting; type: cell-based
# LS174T [31] = experiment: Inhibition of Wnt/beta-catenin in human LS174T cells assessed as reduction in Axin-2 protein level at 2.5 uM by Western blotting; type: cell-based
# LS174T [32] = experiment: Inhibition of Wnt/beta-catenin in human LS 174T cells assessed as reduction in pygopus2 protein level at 10 uM by Western blotting; type: cell-based
# LS174T [33] = experiment: Inhibition of Wnt/beta-catenin in human LS174T cells assessed as reduction in c-Myc protein level at 0.5 uM by Western blotting; type: cell-based
# LS174T [34] = experiment: Inhibition of Wnt/beta-catenin in human LS 174T cells assessed as reduction in TCF4 mRNA level at 10 uM by RT-PCR analysis; type: cell-based
# LS174T [35] = experiment: Inhibition of Wnt/beta-catenin in human LS 174T cells assessed as decrease in […] in nucleus using DAPI staining at 10 uM for 24 hrs by immunofluorescent microscopy; type: cell-based
# Outline: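 LS174 cells treated 24h with 10 μM compound or DMSO, fixed (4% paraformaldehyde, 20 min, RT), permeabilized with 0.3% Triton X-100, blocked in 5% goat serum 30 min. Stained overnight with anti-β-catenin (1:300), then Alexa-488 anti-rabbit IgG (1:500) 40 min; nuclei counterstained with DAPI; confocal imaging.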
# LS174T [36] = experiment: Cytotoxicity against human LS 174T cells at 0.1 uM for 4 days by vi-cell cell viability analysis; type: functional, cell-based; outline: as §1
# LS174T [37] = experiment: Inhibition of Wnt/beta-catenin in human LS174T cells assessed as reduction in Axin-2 protein level at 0.5 uM by Western blotting; type: cell-based
SMILES,inhibition (LS174T [1]),inhibition (LS174T [2]),inhibition (LS174T [3]),Activity (SW480 [4]),Activity (HCT-116 [5]),Activity (HCT-116 [6]),Activity (SW480 [7]),Activity (LS174T [8]),Activity (LS174T [9]),also measured
CN(C)c1ccc(/C=C/c2cccc(F)c2F)cc1,Active,inactive,Active,,,,,,,
CN(C)c1cccc(/C=C/c2c(F)cccc2F)c1,inactive,inactive,inactive,,,,,,,
Fc1ccccc1/C=C/c1ccc(N(c2ccccc2)c2ccccc2)cc1,inactive,inactive,inactive,,,,,,,
CN(C)c1ccc(/C=C/c2ccccc2F)cc1,Active,inactive,Active,Active,Active,Active,Active,Active,Active,
COc1cc(/C=C/c2ccc(O)cc2)cc(OC)c1,,,,Active,Active,Active,Active,Active,Active,
CN(C)c1ccc(/C=C/c2ccc(F)cc2)cc1,,inactive,,,,,,,,
CN(C)c1ccc(/C=C/c2ccccc2)cc1,inactive,inactive,inactive,,,,,,,inhibition (LS174T [10]): Active; inhibition (LS174T [11]): Active
Oc1ccc(/C=C/c2cc(O)cc(O)c2)cc1,,,,Active,Active,Active,Active,Active,Active,inhibition (LS174T [12]): Active; inhibition (LS174T [13]): Active; inhibition (HEK-293T [14]): Active; inhibition (LS174T [15]): Active; inhibition (LS174T [16]): Active; inhibition (LS174T [17]): Active; inhibition (LS174T [18]): Active; inhibition (LS174T [19]): Active; inhibition (LS174T [20]): Active; inhibition (LS174T [21]): Active; inhibition (HEK-293T [22]): Active; inhibition (LS174T [23]): Active; inhibition (LS174T [24]): inactive; inhibition (LS174T [25]): Active
CN(C)c1ccc(/C=C/c2c(F)cccc2F)cc1,Active,inactive,Active,,,,,,,inhibition (LS174T [26]): Active; Activity (LS174T [27]): Active; growth inhibition (GI) (LS174T [28]): Active; Activity (Mus musculus): Non-toxic; inhibition (LS174T [29]): inactive; inhibition (LS174T [30]): Active; inhibition (LS174T [31]): Active; inhibition (LS174T [32]): Active; inhibition (LS174T [33]): Active; inhibition (LS174T [34]): Active; inhibition (LS174T [35]): Active; Activity (LS174T [36]): Active; inhibition (LS174T [37]): Active
